Activity calls are given as the source filed them.
Columns and labels:
[1] = molecular target: Signal transducer and activator of transcription 3 (Homo sapiens) (UniProt P40763); assay: Inhibition of STAT3 phosphorylation in human U373MG cells measured up to 25 uM after 24 hrs by Western blot analysis; type: cell-based; conditions: U-373MG ATCC
Summary of the method: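 Cells grown in MEM (U87MG) or RPMI (U373MG) with 10% FBS, 5% CO2, 37 °C. Treated for 24 h with the indicated concentrations of morusin (DMSO stock). Whole-cell lysates immunoblotted for phosphorylated and total proteins, with β-actin as internal control.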

U-87 MG = assay: Induction of DR5 expression in human U87MG cells after 24 hrs by Western blot analysis; type: functional, cell-based; conditions: U-87MG ATCC
Summary of the method: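 Cells exposed to a range of morusin concentrations for 24 h. Cell extracts immunoblotted for DR4, DR5, DcR1 and DcR2, with β-actin as internal control and HRP-conjugated secondary antibodies (1:5000).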

[2] = Reduction of survivin mRNA expression in human U87MG cells after 24 hrs by RT-qPCR analysis; type: functional, cell-based; conditions: U-87MG ATCC
Summary of the method: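 U87MG cells were treated with graded morusin for 24 h. Total RNA was extracted with TRI Reagent, and 1 μg was reverse transcribed. XIAP and survivin mRNA were quantified by RT-qPCR, normalized to GAPDH. Results are mean ± SD from at least three independent experiments; unpaired t-test.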

Sequence of Signal transducer and activator of transcription 3 (Homo sapiens) (P40763 whole entry): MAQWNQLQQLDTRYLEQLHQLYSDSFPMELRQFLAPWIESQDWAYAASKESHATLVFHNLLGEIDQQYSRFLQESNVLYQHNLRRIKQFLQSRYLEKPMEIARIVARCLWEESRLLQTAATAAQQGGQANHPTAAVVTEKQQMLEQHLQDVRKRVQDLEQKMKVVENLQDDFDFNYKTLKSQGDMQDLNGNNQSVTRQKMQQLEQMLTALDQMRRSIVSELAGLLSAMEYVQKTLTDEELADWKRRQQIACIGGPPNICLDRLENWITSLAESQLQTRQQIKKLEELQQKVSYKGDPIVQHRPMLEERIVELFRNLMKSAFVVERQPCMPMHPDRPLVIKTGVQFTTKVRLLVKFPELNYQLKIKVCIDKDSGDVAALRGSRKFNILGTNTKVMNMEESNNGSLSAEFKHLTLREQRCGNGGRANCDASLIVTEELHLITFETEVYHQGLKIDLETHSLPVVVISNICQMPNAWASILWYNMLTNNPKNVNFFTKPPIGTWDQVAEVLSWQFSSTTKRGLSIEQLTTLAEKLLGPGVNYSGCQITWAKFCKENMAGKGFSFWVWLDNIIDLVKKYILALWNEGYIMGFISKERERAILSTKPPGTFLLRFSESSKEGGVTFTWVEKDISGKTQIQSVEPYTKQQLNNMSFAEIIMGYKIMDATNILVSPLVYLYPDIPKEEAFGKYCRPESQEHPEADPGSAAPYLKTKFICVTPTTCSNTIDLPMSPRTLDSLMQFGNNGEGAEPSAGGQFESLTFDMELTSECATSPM

CC(C)=CCc1c(-c2ccc(O)cc2O)oc2c3c(cc(O)c2c1=O)OC(C)(C)C=C3 [MORUSIN]
active: inhibition [1] | Activity (U-87 MG) Dose-dependent effect | Activity [2] Dose-dependent effect

From ChEMBL document CHEMBL3797089, “Morusin Induces TRAIL Sensitization by Regulating EGFR and DR5 in Human Glioblastoma Cells” (J Nat Prod, 2016)
